Results from different studies.
Each line is one published result; the experiments were not run side by side.
Target: Dual specificity protein kinase CLK3 (CLK3, Homo sapiens, UniProt P49761)
Technique: competition with immobilised ligand

Compound	test	conditions	remaining binding [%]
COc1ncc2cc3ccccc3nc2c1C#N	cell-free assay	5 µM	94
COc1cnc(Nc2cccc(S(N)(=O)=O)c2)nc1N1CCN(c2ccccc2)C(=O)C1	binding	1 µM	100
C[C@@H](c1ccc(-n2cnc3c(N)ncnc32)cc1)N1CCc2nn(C)c(Cc3ccccc3)c2C1=O	binding	0.1 µM	71
O=C(c1ccc(Nc2nccc(-c3cc4ccccc4s3)n2)cc1)N1CCC(N2CCCC2)CC1	binding	1 µM	73
O=C(Nc1c[nH]nc1C(=O)NC1CCNCC1)c1cc(F)cc(F)c1	binding	1 µM	100
O=S(=O)(NC1CCC(c2cc(F)ccc2F)(S(=O)(=O)c2ccc(Cl)cc2)CC1)C(F)(F)F (centres unmarked)	cell-free assay	1 µM	86
FC(F)(F)Oc1cccc(-c2cnc3ccc(-c4ccncc4)nn23)c1	cell-free assay	5 µM	8.1
CS(=O)(=O)c1cc(C2(NC(=O)c3cncc4c3cnn4-c3ccc(F)cc3)CC2)ccn1	cell-free assay	1 µM	86
O=C(NCCCN1CCOCC1)c1ccc(Nc2ncc(Cl)c(-c3ccc(Cl)s3)n2)cc1	binding	1 µM	37
COc1cnc(Nc2cccc(S(N)(=O)=O)c2)nc1N1CCN(c2ccccc2)CC1	binding	1 µM	97
Nc1c(C(=O)NCc2ccc(C(=O)NCCCC3CCCCC3)cc2)cnn1-c1ccccc1	cell-free assay	0.1 µM	95
C=CC(=O)N1CCC(C(=O)NCC(=O)N2CCN(c3nc(-c4cnc(N)nc4C(F)F)nc(N4CCOCC4)n3)CC2)CC1	binding	1 µM	97
CCOC(=O)c1cc2cc(-c3cc(C(=O)NCc4ccc(C(=O)O)cc4)nn3C)ccc2[nH]1	cell-free assay	0.1 µM	83
O=C(c1ccc(Nc2ncc(Cl)c(-c3ccc(Cl)s3)n2)cc1)N1CCC(N2CCCC2)CC1	binding	1 µM	15
